Screens: PubChem, several laboratories
MT stabilize HCS: microtubule stabilizers in HeLa cells; % tubulin-high responders, % at 10 µM; actives 0.83% (n = 200,000); HeLa tubulin immunostaining HCS, 24 h; share of cells brighter than vehicle mean+2SD;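 active = plate Z-score above 3 for both tubulin-high and condensed-nucleus cell shares, with cell loss under 80%, at 10 µM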;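 also: anti alpha tubulin signal scored within the nucleus-defined area of each cell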
Pf gamet viab: P. falciparum stage V gametocyte viability inhibition; P. falciparum stage V gametocytes, ATP luminescence, 24 h; inhibition, % at 10.9 µM; actives 0.065% (n = 150,000); AID 743093;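 active = inhibition above the mean plus 3 SD of compounds within the control limits, set per campaign, cut at about 38% in these data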;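 also: 0% = DMSO wells and 100% = medium only without gametocytes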
KCC2 mod: KCC2 (human) Cl- transport modulation; Q9H2X9; KCC2 cells, thallium flux FluoZin-2 fluorescence; B-score of Tl+ flux slope (higher = more flux/activation; lower = inhibition) at 10 µM; actives 2.2% (n = 190,000);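 active = thallium flux slope and its plate-corrected score both differing from the plate sample mean at a set confidence after two filtering rounds, in either direction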;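 also: slope of fluorescence scaled to starting intensity during 10 to 20 s after thallium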
Target sequence (Q9H2X9 whole entry, looked up): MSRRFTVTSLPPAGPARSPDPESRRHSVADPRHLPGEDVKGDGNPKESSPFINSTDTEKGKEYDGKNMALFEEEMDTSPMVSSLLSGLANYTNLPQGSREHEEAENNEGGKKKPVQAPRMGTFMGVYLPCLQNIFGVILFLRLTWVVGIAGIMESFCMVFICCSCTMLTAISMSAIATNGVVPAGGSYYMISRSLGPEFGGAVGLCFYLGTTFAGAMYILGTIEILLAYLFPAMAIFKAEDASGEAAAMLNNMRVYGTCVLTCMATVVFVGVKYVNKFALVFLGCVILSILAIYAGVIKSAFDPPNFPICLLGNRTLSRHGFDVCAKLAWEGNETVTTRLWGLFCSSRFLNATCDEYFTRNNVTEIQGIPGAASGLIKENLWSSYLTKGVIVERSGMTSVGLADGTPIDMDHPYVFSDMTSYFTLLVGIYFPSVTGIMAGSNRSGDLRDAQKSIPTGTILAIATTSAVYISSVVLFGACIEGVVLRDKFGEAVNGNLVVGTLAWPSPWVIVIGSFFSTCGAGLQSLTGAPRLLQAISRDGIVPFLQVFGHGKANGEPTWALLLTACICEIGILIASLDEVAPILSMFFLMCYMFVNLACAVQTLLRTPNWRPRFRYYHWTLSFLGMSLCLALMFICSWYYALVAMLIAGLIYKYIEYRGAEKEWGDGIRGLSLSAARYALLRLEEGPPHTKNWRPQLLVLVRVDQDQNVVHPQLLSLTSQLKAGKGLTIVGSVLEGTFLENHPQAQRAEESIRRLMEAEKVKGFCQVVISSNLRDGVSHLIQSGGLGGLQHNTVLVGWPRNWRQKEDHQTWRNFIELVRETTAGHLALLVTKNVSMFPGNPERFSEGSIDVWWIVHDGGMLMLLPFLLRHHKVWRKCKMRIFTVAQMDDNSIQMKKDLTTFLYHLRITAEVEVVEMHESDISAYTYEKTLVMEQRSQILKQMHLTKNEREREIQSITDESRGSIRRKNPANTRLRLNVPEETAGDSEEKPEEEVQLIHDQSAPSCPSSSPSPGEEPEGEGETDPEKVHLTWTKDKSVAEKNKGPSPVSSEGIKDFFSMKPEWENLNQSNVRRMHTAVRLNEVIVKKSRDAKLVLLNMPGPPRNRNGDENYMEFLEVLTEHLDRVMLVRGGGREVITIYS
WT yeast gro inh: growth inhibition of WT yeast, mitochondrial fusion screen. inhibition, % at 10 µM. actives 2.1% (n = 190,000). mitochondrial fusion phenotypic screen, WT strain; in the data active = inhibition above about 58%; tested in S. cerevisiae
bCat nuc transl: modulators of beta-catenin nuclear translocation | nuclear translocation activity, % at 5 µM | AID 1665 | actives 0.3% (n = 190,000) | HeLa beta-catenin nuclear translocation, immunofluorescence imaging;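 active = nuclear translocation activity above 50% at 5 µM, with a well cell count of 50 or more; inconclusive = wells under 50 cells across six images, flagged as toxic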;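 also: per-cell ratio of nuclear to cytoplasmic median beta-catenin stain intensity; plate controls were DMSO negative control for no effect and GSK-3 inhibitor IX positive control for full effect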
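Test system: human HeLa cell line; Doses: 5 µM primary, 0.02–20 µM confirmation; Incubation: 24 h compound exposure, 37°C; Detection: beta-catenin immunofluorescence imaging with DAPI; Read-out: beta-catenin nuclear/cytoplasmic ratio, % activation.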
KCC2 sec1: KCC2 (human) modulation, secondary assay; AID 1713; actives 15% (n = 3,700); HEK293-KCC2, thallium flux, FluoZin2 fluorescence; hits give high values; normalised thallium flux (F/F0 slope) at 10 µM; shares compounds with KCC2 mod;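 active = thallium flux slope above the same plate's solvent-only control mean plus 3 SD; inconclusive = the two replicate wells disagree; inactive = no significant difference from solvent-only control wells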
KCC2 bumet counter: thallium flux persisting under bumetanide in KCC2 cells, counter-screen secondary assay | shares compounds with KCC2 mod | HEK293-KCC2 + bumetanide/ouabain, thallium flux FluoZin2; hits give high values | normalized thallium flux at 10 µM | actives 49% (n = 3,700);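 active = thallium entry rate above the same plate's blocked-transporter control wells by more than 3 SD; inconclusive = the two repeat wells disagree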;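 also: raw slope of fluorescence over initial fluorescence between 10 and 20 s after thallium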
KCC2 secondary2: KCC2 (human) modulation, second secondary assay | shares compounds with KCC2 mod | HEK293-KCC2, thallium flux FluoZin2 fluorescence; actives lie on both sides; F/F0 rise rate, 10–20 s post-thallium | normalized thallium flux at 10 µM | actives 23% (n = 3,700);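 active = thallium flux slope more than 3 SD above or below the plate's solvent-only control mean, mostly below; inconclusive = the two repeat wells disagreed; inactive = no significant shift from solvent-only controls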;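 also: raw slope with 0.1% DMSO as baseline and bumetanide as block control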
HEK293 Tl flux: counter-screen for KCC2 modulators: effect in parental HEK293 cells | shares compounds with KCC2 mod | thallium flux FluoZin2, ouabain; baseline-ratio fluorescence slope, 10–20 s after thallium | thallium flux rate (normalised fluorescence) at 10 µM | actives 46% (n = 3,700) | AID 1716;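 active = thallium flux rate significantly above the same plate's solvent-only control wells, beyond their mean plus 3 SD; inconclusive = the two replicate wells gave conflicting results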
KCC2 retest ouab: modulates human KCC2 on retest with ouabain | shares compounds with KCC2 mod | HEK293-KCC2, thallium flux FluoZin2 fluorescence; bidirectional: low = inhibitor, high = activator | raw Tl+ flux slope (below DMSO = inhibition, above = activation) at 10 µM | actives 48% (n = 3,700);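 active = thallium flux slope beyond 3 SD from same-plate DMSO control mean in most replicates, usually higher, sometimes lower; inconclusive = repeat tests gave conflicting results; inactive = no significant difference from controls in most replicates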;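 also: slope of initial-normalized fluorescence between seconds 10 and 20 after thallium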
HEK counter2: counter-screen for KCC2 modulators: effect in parental HEK293 cells; shares compounds with KCC2 mod; thallium flux FluoZin-2 fluorescence slope; thallium flux slope at 10 µM; actives 33% (n = 3,700); AID 1718;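 active = thallium flux slope above the same plate's solvent-control mean plus 3 SD in both duplicate wells; inconclusive = duplicate wells that disagreed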;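 also: run without ouabain in cells lacking the KCC2 cotransporter; slope of fluorescence scaled to its starting value between 10 and 20 s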
Active calls of the source: *. Rows were chosen to be rich in hits. Some 4% of all compounds tested hit in one or more screens of this group.

Results for Cc1occc1C(=O)NC(C)CCc1ccccc1 (stereo not given) ?
MT stabilize HCS: 1; KCC2 mod: -0.52; WT yeast gro inh: 40; bCat nuc transl: -6

What do the screens show for `O=C(COC(=O)CCCSc1nc2ccccc2[nH]1)NC(=O)NC1CCCC1`?
MT stabilize HCS: 3; KCC2 mod: -0.9; WT yeast gro inh: -5; bCat nuc transl: -2; KCC2 sec1: 0.0092; KCC2 bumet counter: 0.0053; KCC2 secondary2: 0.033; HEK293 Tl flux: inconclusive; KCC2 retest ouab: 0.02; HEK counter2: 0.01

How did c1coc(CNc2c3c(nc4ccccc24)CCC3)c1 do in these assays?
MT stabilize HCS: 3; KCC2 mod: 7.3*; WT yeast gro inh: 4; bCat nuc transl: -5; KCC2 sec1: 0.0052; KCC2 bumet counter: 0.0039; KCC2 secondary2: 0.028; HEK293 Tl flux: 0.0065*; KCC2 retest ouab: 0.016*; HEK counter2: 0.0099

Results for C=CCNC(=S)N/N=C/c1ccc(N(CC)Cc2ccccc2)cc1 ?
MT stabilize HCS: 3; Pf gamet viab: 13; KCC2 mod: 0.31; WT yeast gro inh: 69*; bCat nuc transl: 0

What do the screens show for `N=C1SCC(=O)N1c1ncc(Cc2cccc(Cl)c2)s1`?
MT stabilize HCS: 3; Pf gamet viab: 24; KCC2 mod: 8.1*; WT yeast gro inh: 62; bCat nuc transl: 1; KCC2 sec1: inconclusive; KCC2 bumet counter: 0.019*; KCC2 secondary2: 0.032; HEK293 Tl flux: 0.02*; KCC2 retest ouab: 0.031*; HEK counter2: inconclusive

Results for COc1ccc(N(CC(=O)N/N=C/c2ccc3c(c2)OCO3)S(=O)(=O)c2ccccc2)cc1 ?
MT stabilize HCS: 3; KCC2 mod: 0.8; WT yeast gro inh: -3; bCat nuc transl: 1

How did Cc1sc2nc(C3CC3)nc(SCC(=O)N3CCc4ccccc4C3)c2c1C do in these assays?
MT stabilize HCS: 1; KCC2 mod: -0.57; WT yeast gro inh: 53; bCat nuc transl: -5

Results for O=C(Nc1cc(=O)[nH]c2nc(-c3ccccc3)nn12)c1ccccc1Cl ?
Pf gamet viab: 6; KCC2 mod: -3.2*; bCat nuc transl: 0; KCC2 sec1: 0.0081; KCC2 bumet counter: 0.0066; KCC2 secondary2: 0.03; HEK293 Tl flux: 0.0068; KCC2 retest ouab: inconclusive; HEK counter2: inconclusive

What do the screens show for `O=c1[nH]c2ccccc2n1C1=CCCC1`?
MT stabilize HCS: 2; Pf gamet viab: 12; KCC2 mod: 0.077; WT yeast gro inh: 8; bCat nuc transl: 2

Results for NS(=O)(=O)OCC(Cc1ccccc1)N1C(=O)c2ccccc2C1=O (stereo not given) ?
Pf gamet viab: 9

Results for O=C(CSc1ccc(-c2ccccc2)nn1)N1CCCCC1 ?
MT stabilize HCS: 2; Pf gamet viab: -22; KCC2 mod: -0.32; WT yeast gro inh: 13; bCat nuc transl: 1

What do the screens show for `Cc1ccc(-c2csc(Nc3ccccc3)[n+]2CCc2ccccc2)cc1`?
MT stabilize HCS: 2; Pf gamet viab: -2; KCC2 mod: 0.26; WT yeast gro inh: 28; bCat nuc transl: -5

How did Oc1ccc(-c2csc(NCc3ccco3)n2)cc1 do in these assays?
MT stabilize HCS: 5; WT yeast gro inh: 10; bCat nuc transl: 9; KCC2 sec1: 0.0086; KCC2 bumet counter: 0.0046; KCC2 secondary2: 0.032; HEK293 Tl flux: 0.0056*; KCC2 retest ouab: 0.016*; HEK counter2: 0.0087

Results for Cc1ccccc1N=Nc1c(O)n(C)c2ccccc12 ?
Pf gamet viab: -3

Results for O=C(COc1ccc2ccccc2c1)N/N=C/c1ccccn1 ?
MT stabilize HCS: 3; Pf gamet viab: 2; KCC2 mod: -3.8*; WT yeast gro inh: 21; bCat nuc transl: 2; KCC2 sec1: 0.0048; KCC2 bumet counter: 0.0051; KCC2 secondary2: 0.025*; HEK293 Tl flux: 0.007; KCC2 retest ouab: inconclusive; HEK counter2: 0.01

What do the screens show for `Cc1csc(NC(=O)CSc2ccc(-c3ccccc3)nn2)n1`?
MT stabilize HCS: 4; KCC2 mod: -5.6*; WT yeast gro inh: -8; bCat nuc transl: -4; KCC2 sec1: 0.014; KCC2 bumet counter: 0.0051; KCC2 secondary2: 0.019*; HEK293 Tl flux: 0.0068; KCC2 retest ouab: 0.013; HEK counter2: 0.0097

How did O=C(Cc1ccccc1)Nc1nccs1 do in these assays?
Pf gamet viab: 5

How did CCOc1ccc(N2CC(C(=O)NC3=NCCS3)CC2=O)cc1 (stereo not given) do in these assays?
MT stabilize HCS: 1; Pf gamet viab: 1; KCC2 mod: 0.0039; WT yeast gro inh: 15; bCat nuc transl: 1

Results for Cc1ccc(NC(=S)N2CCN(S(=O)(=O)c3c(F)cccc3F)CC2)cc1C ?
MT stabilize HCS: 2; KCC2 mod: 0.69; WT yeast gro inh: 25; bCat nuc transl: -1

What do the screens show for `CCc1cc2ccc(OC)cc2nc1SCC(=O)N1CCN(C(=O)c2ccco2)CC1`?
Pf gamet viab: -12; KCC2 mod: -4.1*; bCat nuc transl: -1; KCC2 sec1: 0.0057; KCC2 bumet counter: 0.0039; KCC2 secondary2: 0.024*; HEK293 Tl flux: 0.0052*; KCC2 retest ouab: 0.012*; HEK counter2: 0.0084*
